According to PubChem BioAssay:
Calls of active or inactive are those of the source.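 The calls were made as follows: active = duplicate-averaged activation above buffer control mean plus 5 SD of those controls; inactive = the rest.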

Assay: thallium flux activation in parental CHO cells, counter-screen for KCNQ1 potentiator project (AID 493006);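 as to activation: fluorescence ratio of max minus min over baseline after K+ and Tl+ depolarization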
Settings: parental CHO-K1 cells, FluxOR thallium flux, at 10 µM; active compounds read high
Summary of the method: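 Material: parental CHO-K1 cells, FluxOR dye-loaded; Also added: Potassium/thallium depolarization pulse; Schedule: overnight 37 °C plating, 90 min dye, 20 min dark compound; Signal: kinetic FluxOR fluorescence, 10 s baseline, 110 s after stimulus.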

**Q.** With `CCc1cccc(C)c1NC(=O)c1ccc2nc(N3CCOCC3)sc2c1` as the molecule, how does the outcome read?
**A.** inactive

**Q.** For `CC(C)CN1C(=O)/C(=C/c2cccs2)NC1=S`, which activation is on record?
**A.** 392% (active)

**Q.** With `COCCn1c(SCC(=O)NCc2ccc3c(c2)OCO3)nnc1C(C)C` as the molecule, how does the outcome read?
**A.** inactive

**Q.** For `COc1ccc(CCNC(=O)c2ccc(N(C)S(=O)(=O)c3ccc(C)cc3)cc2)cc1OC`, which outcome is on record?
**A.** inactive

**Q.** For `Cc1noc(C)c1CSc1ncnc2sc3c(c12)CCCCC3`, which activation is on record?
**A.** 175% (active)

**Q.** Which outcome does the source give for `O=C(O)c1ccccc1C(=O)NNc1ccc(Cl)cc1` here?
**A.** inactive

**Q.** With `CC(C)(C)n1nnnc1C(c1cc2cc3c(cc2[nH]c1=O)OCCO3)N1CCSCC1` (centres undefined) as the molecule, how does the outcome read?
**A.** inactive

**Q.** With `Cc1snnc1C(=O)NC(=S)Nc1ccccc1` as the molecule, how does the activation read?
**A.** 205% (active)

**Q.** With `CCN1C(=O)/C(=C/c2ccc(C)s2)NC1=S` as the molecule, how does the activation read?
**A.** 208% (active)

**Q.** Which activation does the source give for `CC1(c2ccccc2)CC(C)(C)N2C(=O)/C(=C3\SC(=S)NC3=O)c3cccc1c32` (centres undefined) here?
**A.** 684% (active)

**Q.** Which outcome does the source give for `C/C(=N\Nc1nc2ccccc2[nH]1)c1ccc(Cl)s1` here?
**A.** inactive

**Q.** For `COc1ccc(-c2oc3ccccc3c(=O)c2OC(C)=O)cc1`, which activation is on record?
**A.** 144% (active)

**Q.** For `COC(=O)c1c(NC(=O)CC2SC(N)=NC2=O)sc2c1CCC(C)C2` (centres undefined), which outcome is on record?
**A.** inactive

**Q.** With `Cc1cc(C)nc(NC(=O)/C=C/c2ccccc2Cl)n1` as the molecule, how does the outcome read?
**A.** inactive

**Q.** With `CCC(=O)Nc1cc(-c2nn3c(C)nnc3s2)ccc1C` as the molecule, how does the outcome read?
**A.** inactive

**Q.** With `O=c1c(-c2ccc(Cl)cc2)[n+]([O-])c2ccccc2n1O` as the molecule, how does the activation read?
**A.** 190% (active)

**Q.** Which activation does the source give for `O=C(NC(=S)NCCC1=CCCCC1)c1ccc(Br)o1` here?
**A.** 212% (active)

**Q.** For `CCCCOC(=O)Nc1ccccc1C(N)=O`, which outcome is on record?
**A.** inactive

**Q.** Which outcome does the source give for `Fc1cccc(/C=N/Nc2ccc3ccccc3n2)c1` here?
**A.** inactive
